Hits are enriched below; roughly 1.9% of the tested compounds scored in any of these assays.
HGIII-sPLA2 inh: Inhibits HGIII-sPLA2 liposome hydrolysis, primary screen; actives 0.56% (n = 370,000); QFRET BODIPY PC-A2 liposome hydrolysis, fluorescence; Q9NZ20; inhibition, % at 12.2 µM;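 active means inhibition above mean plus 3 SD of compounds lying within the high and low control bounds, cut at about 19% in these data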
PLC-beta3 inh: inhibitors of human phospholipase C beta3; inhibition, % at 12.2 µM; Purified PLC-beta3, fluorogenic substrate, fluorescence; actives 0.18% (n = 370,000)
TbMetRS inhib: Trypanosoma brucei MetRS inhibition; purified T. brucei MetRS, ATP depletion, Kinase-Glo luminescence; inhibition, % at 11.9 µM; actives 0.4% (n = 360,000); AID 624268;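 active means inhibition above a per-plate cutoff of the control wells' mean inhibition plus 3 SD, cut at about 5.5% in these data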
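System: purified T. brucei MetRS enzyme / Detection: Kinase-Glo luciferase luminescence reporting remaining unconsumed ATP / Medium: HEPES buffer with MgCl2, KCl, DTT, spermine, BSA, pyrophosphatase / Replication: singlicate, one well per compound / Evaluation: percent inhibition relative to median high and low control wells / Schedule: 2 h aminoacylation at 25 °C after 15 min preincubation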
PLCg1 inh: inhibitors of human phospholipase C gamma1. P19174. purified PLC-gamma1, fluorogenic substrate, fluorescence. inhibition, % at 12.2 µM. actives 0.84% (n = 370,000). AID 720700; in the data active means inhibition above about 9.5%
DAGLB inh: blocks human DAGLB lipase activity; Q8NCG7; HEK293T DAGLB membrane lysate, EnzChek fluorogenic substrate; inhibition, % at 5.17 µM; actives 0.059% (n = 340,000); in the data active means inhibition above about 34%
Target sequence (Q8NCG7 whole entry, looked up): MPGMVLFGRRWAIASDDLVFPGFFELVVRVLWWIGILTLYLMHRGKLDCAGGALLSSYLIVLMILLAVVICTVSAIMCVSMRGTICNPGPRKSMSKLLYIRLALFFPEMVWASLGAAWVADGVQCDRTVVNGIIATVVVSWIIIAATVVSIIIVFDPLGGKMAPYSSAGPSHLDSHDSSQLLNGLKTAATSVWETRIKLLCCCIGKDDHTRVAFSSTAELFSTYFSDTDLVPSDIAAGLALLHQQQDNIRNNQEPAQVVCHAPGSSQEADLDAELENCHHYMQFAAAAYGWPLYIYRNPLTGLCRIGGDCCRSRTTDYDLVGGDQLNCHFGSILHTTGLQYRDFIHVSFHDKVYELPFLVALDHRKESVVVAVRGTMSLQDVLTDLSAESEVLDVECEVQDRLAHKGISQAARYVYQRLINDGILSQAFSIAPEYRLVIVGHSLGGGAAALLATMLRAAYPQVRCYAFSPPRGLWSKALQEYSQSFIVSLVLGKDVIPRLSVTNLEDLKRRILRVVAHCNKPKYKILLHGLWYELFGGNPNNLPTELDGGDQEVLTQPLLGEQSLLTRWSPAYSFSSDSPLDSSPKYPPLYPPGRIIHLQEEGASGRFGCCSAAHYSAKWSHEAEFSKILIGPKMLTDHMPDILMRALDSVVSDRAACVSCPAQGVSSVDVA
PLCg1 ctr: PLC-gamma1 inhibition, counter-screen for PLC-beta3 hits. shares compounds with PLCg1 inh. purified PLC-gamma1, fluorogenic substrate, fluorescence. inhibition, % at 12.3 µM. actives 3.1% (n = 3,300). AID 743258; in the data active means inhibition above about 9.5%
PLCb3 confirm: human PLC-beta3 inhibition, confirmation. shares compounds with PLCg1 inh. purified PLC-beta3, fluorogenic substrate fluorescence. inhibition, % at 12.3 µM. actives 1% (n = 3,300)
Hits are given with their value; - = inactive; . = not tested or not shown. Unless noted, no stated cut-off is given here; in the data, active means inhibition above about 11%; inactive means the rest.

SMILES | HGIII-sPLA2 inh | PLC-beta3 inh | TbMetRS inhib | PLCg1 inh | DAGLB inh | PLCg1 ctr | PLCb3 confirm
CC(C)CNc1cccc2c1S(=O)(=O)N[C@@H](C)CO2 | - | - | . | - | . | . | .
CC(=O)OC(C(=O)Nc1nccs1)c1ccccc1 (stereo not given) | - | - | - | 13.3 | - | - | -
Cc1cc(C)n2nc(SCC(=O)N3CCC(C(=O)O)CC3)nc2n1 | - | 11 | - | - | - | - | -
C[C@H]1C2CC(OC(=O)Nc3ccc(C#N)cc3)C(C2)[C@H]2CCCCN21 (stereo not given in full) | - | - | . | - | . | . | .
CC1=NN(c2ccc(Cl)cc2)C(=O)C1 | - | - | - | 13.3 | - | - | -
O=C(Cc1ccccc1Cl)NCCN1C(=O)C2C3C=CC(C3)C2C1=O (stereo not given) | - | - | . | 9.9 | . | - | -
O=S1(=O)c2ccc(N3CCC[C@@H]3CO)cc2O[C@H]2CCN1C2 | - | - | . | - | . | . | .
CC(=O)NS(=O)(=O)c1ccc(N=NN2CCCCCC2)cc1 | - | - | - | - | - | . | .
CC(=O)NC(c1ccc2ccccc2c1)c1ccc2cccnc2c1O (stereo not given) | - | - | - | - | - | . | .
CC1(C)CC(N2CCCC2)=CC(=[N+]2CCCCC2)C1 | - | - | - | 12 | - | - | -
O=C1CCCN2N=C(SCC(=O)N3N=C(c4ccc(Br)cc4)CC3c3ccc(F)cc3)SC2=N1 (stereo not given) | - | - | - | 14.5 | - | - | -
CC(=O)Nc1ccc(-c2csc(Nc3ncccn3)n2)cc1 | - | - | - | 9.9 | - | - | -
COc1ccc(N(C(=O)COc2ccccc2)C2C=CS(=O)(=O)C2)c(OC)c1 (stereo not given) | - | - | - | 13.8 | - | - | -
CC(C)C[C@H](NC(=O)c1ccc(OC2CCN(C(=O)C3CC3)CC2)cc1)C(N)=O | - | - | - | 9.7 | - | - | -
CCOC(=O)C1CCN(Cc2cnc(Oc3ccc(OC)cc3)s2)CC1 | - | 11 | - | - | - | - | -
COC(CNC(=O)[C@H](Cc1ccccc1)NC1(C(=O)NC2CCCCC2)CCCC1)OC | - | - | . | 9.8 | . | - | -
O=C(Nc1ccc2ccccc2c1)NC1CCCCN(Cc2cccc(Cl)c2)C1=O (stereo not given) | - | - | . | - | . | . | .
O=C(c1ccc(S(=O)(=O)N2CCCC2)cc1)N1CCCCC1 | - | - | - | - | - | . | .
Nn1c(SCC(=O)Nc2ccc(C(=O)O)cc2)nnc1-c1ccco1 | - | - | . | - | . | . | .
CC1(C(=O)NS(=O)(=O)c2ccc(F)cc2F)CCN1C(=O)c1cccc(F)c1 (stereo not given) | - | - | - | 12.3 | . | - | -
CCc1cc(C(=O)c2ccc(C)cc2)c(NC(=O)CCl)s1 | - | - | - | - | - | . | .
Cc1c(NC(=O)C(C)OC(=O)COc2cccc3c2OC(C)(C)C3)c(=O)n(-c2ccccc2)n1C (stereo not given) | - | 11.2 | - | - | - | - | -
Brc1ccc(-c2csc(N3CCC(c4nn[nH]n4)CC3)n2)cc1 | - | - | . | - | . | . | .
Cc1ccnc(NC(=O)C23CC4CC(CC(C4)C2)C3)c1 | - | 11 | - | - | - | - | -
COc1ccc(S(=O)(=O)Nc2c(C)nc3nc(C)[nH]n3c2=O)cc1 | - | - | - | 11.0 | - | - | -
SMILES | HGIII-sPLA2 inh | PLC-beta3 inh | TbMetRS inhib | PLCg1 inh | DAGLB inh | PLCg1 ctr | PLCb3 confirm
O=C(Nc1ccccc1)C1=C[C@@H](c2ccc(C(F)(F)F)cc2)C[C@@H](OCc2ccc(CO)cc2)O1 | - | - | - | - | - | . | .
CN(Cc1cccc(Cl)c1Cl)C(=O)CCNC(=O)c1ccco1 | - | - | - | 11.8 | - | - | -
O=C(/C=C/c1ccc(Cl)cc1)NC1CC2CCC1C2 (stereo not given) | - | - | - | - | - | . | .
O=C(Nc1ccc(F)cc1F)c1cccn1-c1ncc(C(F)(F)F)cc1Cl | - | - | - | - | - | . | .
CCOC(=O)[C@@]12CCC3=C1N(CCC3)C(=O)[C@H](CC(=O)NCCCCc1ccccc1)C2 | - | - | . | - | . | . | .
Cc1ccc(NC(=O)CSc2nnc(-c3ccccc3F)n2-c2ccccc2)c(C)c1 | - | - | . | - | . | . | .
O=C(CN1CCc2ccccc2C1)Nc1ccc(F)cc1F | - | - | - | 10.5 | - | - | -
O=C(NNC(=O)C12CC3CC(CC(C3)C1)C2)c1cnccn1 | - | - | - | 11 | - | - | -
CC(COc1ccc(OC(F)(F)F)cc1)CN1CCC(C(O)(c2ccccc2)c2ccccc2)CC1 (stereo not given) | - | - | . | - | . | . | .
O=[N+]([O-])c1ccc(N2CCN(Cc3ccc([N+](=O)[O-])o3)CC2)cc1 | - | - | - | 9.8 | - | - | -
COc1ccc(-n2c(N)c(Br)c(=O)[nH]c2=O)cc1 | - | - | - | 11 | - | - | -
Cc1c(C(=O)O)cccc1-c1ccc(C=O)o1 | - | - | - | 11.1 | - | - | -
CCC(C)N(C(=O)CSc1nnc(-c2cccnc2)n1C1CCCCC1)C(C)CC (stereo not given) | - | - | . | - | . | . | .
Cn1c(=O)[nH]c(=O)c2c1nc(N1CCCCCC1)n2CCOc1ccccc1 | - | - | - | 10.7 | - | - | -
Cc1cc(C)cc(NC(=O)c2cccn2-c2ncc(C(F)(F)F)cc2Cl)c1 | - | - | - | 13.0 | - | - | -
COP(N)(=O)C(CC(C)C)NC(=O)OCc1ccccc1 (stereo not given) | - | - | . | - | . | . | .
C/C(=N\NC(=O)c1ccc(O)cc1)c1ccc2c(c1)Nc1ccccc1S2 | - | - | - | - | - | . | .
COc1cc(CNCc2cccs2)ccc1OCc1ccccc1 | - | - | - | - | - | . | .
CC1(O)C(=O)C2(C)C=CC1C1C(=O)N(c3ccccc3)C(=O)C12 (stereo not given) | - | - | . | - | . | . | .
O=C(OCC(=O)c1c[nH]c2ccccc12)c1ccco1 | - | 10.8 | - | - | - | - | -
CCCCc1c(-c2ccccc2OC)ncn1Cc1ccccc1F | - | - | . | - | . | . | .
NC(CSCc1ccccc1Cl)C(=O)O (stereo not given) | - | - | - | - | - | . | .
CCN(CC)S(=O)(=O)c1cc([N+](=O)[O-])ccc1NNC(=O)Nc1ccccc1OC | - | - | - | 10 | - | - | -
CC1(C)c2ccccc2-c2nc3ccccc3cc2C1O (stereo not given) | - | - | - | 10.8 | - | - | -
